Values joined by “and” are separate entries in the source; they are usually repeats but may differ in a detail not shown here. Identical values can stand only once.
Tested on: Mycobacterium tuberculosis
Test: Minimum inhibitory concentration against Mycobacterium tuberculosis H37Rv (ATCC 27294) in BACTEC 6A medium
Type: functional
Method in brief: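 M. tuberculosis H37Rv ATCC 27294 tested in the BACTEC 460 radiometric system in BACTEC 6A medium. Percent inhibition = 1 − (growth index of test sample / growth index of control) × 100. MIC taken as the lowest concentration inhibiting 99% of the inoculum.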

Compound	MIC
Sc1nc(-c2cnccn2)no1	1600 µM and 288 µg/mL
CC(C)(C)C(=O)OCn1c(-c2cnccn2)noc1=O	200 µM and 56 µg/mL
Oc1nc(-c2cnccn2)no1	800 µM and 131 µg/mL
O=c1oc(-c2ccncc2)ns1	50 µM and 9 µg/mL
CC(C)(C)C(=O)OCn1nnnc1-c1cnccn1	50 µM and 13 µg/mL
Oc1nc(-c2cccnc2)no1	> 1600 µM and > 261 µg/mL
CC(C)(C)C(=O)OCn1c(-c2cccnc2)noc1=O	100 µM and 28 µg/mL
Sc1nc(-c2ccncc2)no1	> 1600 µM and > 286 µg/mL
O=c1oc(-c2cnccn2)ns1	25 µM and 4.5 µg/mL
O=c1oc(-c2cccnc2)ns1	25 µM and 4.5 µg/mL
Oc1nc(-c2ccncc2)no1	> 1600 µM and > 261 µg/mL
CC(C)(C)C(=O)OCn1c(-c2ccncc2)noc1=O	50 µM and 14 µg/mL
Sc1nc(-c2cccnc2)no1	> 1600 µM and > 286 µg/mL
CC(C)(C)C(=O)OCSc1nc(-c2ccncc2)no1	200 µM and 59 µg/mL
CC(C)(C)C(=O)OCSc1nc(-c2cnccn2)no1	400 µM and 118 µg/mL
CC(C)(C)C(=O)OCSc1nc(-c2cccnc2)no1	200 µM and 59 µg/mL
NNC(=O)c1ccncc1 [ISONIAZID]	0.15 µM and 0.018 µg/mL
NC(=O)c1cnccn1 [PYRAZINAMIDE]	400 µM and 49 µg/mL

Reference: ChEMBL document CHEMBL1134471, “Antimycobacterial activity of substituted isosteres of pyridine- and pyrazinecarboxylic acids. 2” (2001)
